Results reported in ChEMBL document CHEMBL1629657, “In vitro antimicrobial activity of a new cephalosporin, ceftaroline, and determination of quality control ranges for MIC testing” (2009).
In brackets after ≈: the same amount, converted by molar mass.

Key:
Format in all cases: functional
[1] = system: Streptococcus viridans; experiment: Antimicrobial activity against Streptococcus viridans group clinical isolate by broth microdilution method
Summary of the method: (§1)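 Streptococcal isolates were tested by CLSI broth microdilution in cation-adjusted Mueller-Hinton broth supplemented with 3% lysed horse blood. The read-out was the MIC, with MIC90 (μg/ml) reported per group. Ceftriaxone, levofloxacin and imipenem served as comparators.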

[2] = system: Streptococcus pneumoniae; experiment: Antimicrobial activity against penicillin-susceptible Streptococcus pneumoniae by broth microdilution method; summary of the method: as §1
[3] = system: Streptococcus pneumoniae; experiment: Antimicrobial activity against levofloxacin-resistant Streptococcus pneumoniae by broth microdilution method
Summary of the method: (§2)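 CLSI broth microdilution in cation-adjusted Mueller-Hinton broth with 3% lysed horse blood, against streptococcal clinical isolates of the stated phenotype. Ceftaroline was compared with ceftriaxone, levofloxacin and imipenem. Activity was expressed as MICs (MIC90 in μg/ml).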

[4] = system: Streptococcus pneumoniae; experiment: Antimicrobial activity against penicillin-resistant Streptococcus pneumoniae by broth microdilution method; summary of the method: as §2
[5] = system: Streptococcus pyogenes; experiment: Antimicrobial activity against macrolide-resistant Streptococcus pyogenes by broth microdilution method; summary of the method: as §2
[6] = system: Streptococcus pyogenes; experiment: Antimicrobial activity against macrolide-susceptible Streptococcus pyogenes by broth microdilution method; summary of the method: as §2
[7] = system: Staphylococcus aureus; experiment: Antimicrobial activity against methicillin-resistant Staphylococcus aureus by broth microdilution method
Summary of the method: (§3)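 Isolates of the stated resistance phenotype were tested by CLSI broth microdilution in unsupplemented cation-adjusted Mueller-Hinton broth. Ceftaroline was compared with ceftriaxone, levofloxacin and imipenem. Activity was expressed as MICs (MIC90 in μg/ml).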

[8] = system: Streptococcus agalactiae; experiment: Antimicrobial activity against Streptococcus agalactiae by broth microdilution method; summary of the method: as §1
[9] = system: Enterococcus faecium; experiment: Antimicrobial activity against Enterococcus faecium by broth microdilution method
Summary of the method: (§4)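 Clinical isolates were tested by CLSI broth microdilution in unsupplemented cation-adjusted Mueller-Hinton broth. The read-out was the MIC, reported as MIC90 (μg/ml) per species or phenotypic group. Ceftriaxone, levofloxacin and imipenem were run in parallel as comparators.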

[10] = system: Pseudomonas aeruginosa; experiment: Antimicrobial activity against Pseudomonas aeruginosa by broth microdilution method; summary of the method: as §4
[11] = system: Staphylococcus aureus; experiment: Antimicrobial activity against methicillin-susceptible Staphylococcus aureus by broth microdilution method; summary of the method: as §4
[12] = system: Klebsiella pneumoniae; experiment: Antimicrobial activity against ESBL-negative Klebsiella pneumoniae by broth microdilution method; summary of the method: as §4
[13] = system: Staphylococcus; experiment: Antimicrobial activity against methicillin-susceptible coagulase-negative Staphylococcus by broth microdilution method; summary of the method: as §4
[14] = system: Staphylococcus aureus; experiment: Antimicrobial activity against vancomycin-intermediate Staphylococcus aureus by broth microdilution method; summary of the method: as §4
[15] = system: Stenotrophomonas maltophilia; experiment: Antimicrobial activity against Stenotrophomonas maltophilia by broth microdilution method; summary of the method: as §4
[16] = system: Haemophilus influenzae; experiment: Antimicrobial activity against beta-lactamase-negative ampicillin resistant Haemophilus influenzae by broth microdilution method
Summary of the method: (§5)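 CLSI broth microdilution in Haemophilus test medium (cation-adjusted Mueller-Hinton base) against clinical H. influenzae isolates of the stated phenotype. Ceftaroline was compared with ceftriaxone, levofloxacin and imipenem. Activity was expressed as MICs (MIC90 in μg/ml).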

[17] = system: Staphylococcus; experiment: Antimicrobial activity against methicillin-resistant coagulase-negative Staphylococcus by broth microdilution method; summary of the method: as §3
[18] = system: Enterobacter cloacae; experiment: Antimicrobial activity against ESBL-negative Enterobacter cloacae by broth microdilution method; summary of the method: as §4
[19] = system: Proteus vulgaris; experiment: Antimicrobial activity against Proteus vulgaris by broth microdilution method; summary of the method: as §4
[20] = system: Enterococcus faecalis; experiment: Antimicrobial activity against vancomycin-susceptible Enterococcus faecalis by broth microdilution method; summary of the method: as §4
[21] = system: Proteus mirabilis; experiment: Antimicrobial activity against Proteus mirabilis by broth microdilution method; summary of the method: as §4
[22] = system: Haemophilus influenzae; experiment: Antimicrobial activity against beta-lactamase-negative Haemophilus influenzae by broth microdilution method; summary of the method: as §5
[23] = system: Staphylococcus aureus; experiment: Antimicrobial activity against vancomycin-resistant Staphylococcus aureus by broth microdilution method; summary of the method: as §3
[24] = system: Klebsiella aerogenes; experiment: Antimicrobial activity against ESBL-negative Enterobacter aerogenes by broth microdilution method; summary of the method: as §4
[25] = system: Shigella sp.; experiment: Antimicrobial activity against Shigella spp. by broth microdilution method; summary of the method: as §4
[26] = system: Providencia rettgeri; experiment: Antimicrobial activity against Proteus rettgeri by broth microdilution method; summary of the method: as §4
[27] = system: Serratia marcescens; experiment: Antimicrobial activity against Serratia marcescens by broth microdilution method; summary of the method: as §4
[28] = system: Pseudomonas aeruginosa; experiment: Antimicrobial activity against multidrug resistant Pseudomonas aeruginosa by broth microdilution method; summary of the method: as §3
[29] = system: Escherichia coli; experiment: Antimicrobial activity against ESBL-positive Escherichia coli by broth microdilution method; summary of the method: as §4
[30] = system: Haemophilus influenzae; experiment: Antimicrobial activity against beta-lactamase-positive Haemophilus influenzae by broth microdilution method
Summary of the method: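 H. influenzae isolates were tested by CLSI broth microdilution using Haemophilus test medium. The MIC was read and MIC90 (μg/ml) reported for the group. Ceftriaxone, levofloxacin and imipenem served as comparators.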

[31] = system: Salmonella sp.; experiment: Antimicrobial activity against Salmonella spp. by broth microdilution method; summary of the method: as §4
[32] = system: Enterococcus faecalis; experiment: Antimicrobial activity against Enterococcus faecalis by broth microdilution method; summary of the method: as §4
[33] = system: Enterococcus faecium; experiment: Antimicrobial activity against vancomycin-susceptible Enterococcus faecium by broth microdilution method; summary of the method: as §4
[34] = system: Moraxella catarrhalis; experiment: Antimicrobial activity against Moraxella catarrhalis by broth microdilution method; summary of the method: as §4
[35] = system: Providencia stuartii; experiment: Antimicrobial activity against Proteus stuartii by broth microdilution method; summary of the method: as §4
[36] = system: Burkholderia cepacia; experiment: Antimicrobial activity against Burkholderia cepacia by broth microdilution method; summary of the method: as §4
[37] = system: Escherichia coli; experiment: Antimicrobial activity against ESBL-negative Escherichia coli by broth microdilution method; summary of the method: as §4
[38] = system: Klebsiella pneumoniae; experiment: Antimicrobial activity against ESBL-positive Klebsiella pneumoniae by broth microdilution method; summary of the method: as §4
[39] = system: Listeria monocytogenes; experiment: Antimicrobial activity against Listeria monocytogenes by broth microdilution method; summary of the method: as §4
[40] = system: Streptococcus pneumoniae; experiment: Antimicrobial activity against penicillin-intermediate Streptococcus pneumoniae by broth microdilution method; summary of the method: as §2
[41] = system: Morganella morganii; experiment: Antimicrobial activity against Morganella morganii by broth microdilution method; summary of the method: as §4
[42] = system: Corynebacterium jeikeium; experiment: Antimicrobial activity against Corynebacterium jeikeium by broth microdilution method; summary of the method: as §4

CO/N=C(\C(=O)N[C@@H]1C(=O)N2C(C(=O)O)=C(CSc3nc(=O)c(O)nn3C)CS[C@H]12)c1csc(N)n1 [CEFTRIAXONE]
MIC50 [1]: 0.12 µg/mL (≈ 0.216 µM) | MIC90 [1]: 1 µg/mL (≈ 1.8 µM) | MIC50 [2]: 0.03 µg/mL (≈ 0.0541 µM) | MIC90 [2]: 0.06 µg/mL (≈ 0.108 µM) | MIC50 [3]: 0.25 µg/mL (≈ 0.451 µM) | MIC90 [3]: 2 µg/mL (≈ 3.61 µM) | MIC50 [4]: 2 µg/mL (≈ 3.61 µM) | MIC90 [4]: 8 µg/mL (≈ 14.4 µM) | MIC [5]: 0.015 µg/mL (≈ 0.027 µM) | MIC50 [5]: 0.015 µg/mL (≈ 0.027 µM) | MIC90 [5]: 0.03 µg/mL (≈ 0.0541 µM) | MIC [6]: 0.015 µg/mL (≈ 0.027 µM) | MIC50 [6]: 0.015 µg/mL (≈ 0.027 µM) | MIC90 [6]: 0.03 µg/mL (≈ 0.0541 µM) | MIC50 [7]: 32 µg/mL (≈ 57.7 µM) | MIC [8]: 0.06 µg/mL (≈ 0.108 µM) | MIC50 [8]: 0.06 µg/mL (≈ 0.108 µM) | MIC90 [8]: 0.12 µg/mL (≈ 0.216 µM) | MIC [9]: > 32 µg/mL | MIC50 [9]: > 32 µg/mL | MIC90 [9]: > 32 µg/mL | MIC50 [10]: > 32 µg/mL | MIC90 [10]: > 32 µg/mL | MIC50 [11]: 4 µg/mL (≈ 7.21 µM) | MIC90 [11]: 4 µg/mL (≈ 7.21 µM) | MIC50 [12]: 0.06 µg/mL (≈ 0.108 µM) | MIC90 [12]: 0.12 µg/mL (≈ 0.216 µM) | MIC50 [13]: 2 µg/mL (≈ 3.61 µM) | MIC90 [13]: 8 µg/mL (≈ 14.4 µM) | MIC50 [14]: > 32 µg/mL | MIC90 [14]: > 32 µg/mL | MIC50 [15]: > 32 µg/mL | MIC90 [15]: > 32 µg/mL | MIC50 [16]: 0.12 µg/mL (≈ 0.216 µM) | MIC90 [16]: 0.12 µg/mL (≈ 0.216 µM) | MIC50 [17]: 16 µg/mL (≈ 28.9 µM) | MIC90 [17]: > 32 µg/mL | MIC50 [18]: 0.25 µg/mL (≈ 0.451 µM) | MIC90 [18]: 0.5 µg/mL (≈ 0.902 µM) | MIC50 [19]: 1 µg/mL (≈ 1.8 µM) | MIC90 [19]: > 32 µg/mL | MIC [20]: > 32 µg/mL | MIC50 [20]: > 32 µg/mL | MIC90 [20]: > 32 µg/mL | MIC [21]: 0.015 µg/mL (≈ 0.027 µM) | MIC50 [21]: 0.015 µg/mL (≈ 0.027 µM) | MIC90 [21]: 0.015 µg/mL (≈ 0.027 µM) | MIC [22]: 0.015 µg/mL (≈ 0.027 µM) | MIC50 [22]: 0.015 µg/mL (≈ 0.027 µM) | MIC90 [22]: 0.015 µg/mL (≈ 0.027 µM) | MIC [23]: > 32 µg/mL | MIC50 [24]: 0.12 µg/mL (≈ 0.216 µM) | MIC90 [24]: > 32 µg/mL | MIC [25]: 0.03 µg/mL (≈ 0.0541 µM) | MIC50 [25]: 0.03 µg/mL (≈ 0.0541 µM) | MIC90 [25]: 0.06 µg/mL (≈ 0.108 µM) | MIC50 [26]: 0.06 µg/mL (≈ 0.108 µM) | MIC90 [26]: 0.25 µg/mL (≈ 0.451 µM) | MIC50 [27]: 0.25 µg/mL (≈ 0.451 µM) | MIC90 [27]: 2 µg/mL (≈ 3.61 µM) | MIC [28]: 16 µg/mL (≈ 28.9 µM) | MIC50 [29]: > 32 µg/mL | MIC90 [29]: > 32 µg/mL | MIC [30]: 0.015 µg/mL (≈ 0.027 µM) | MIC50 [30]: 0.015 µg/mL (≈ 0.027 µM) | MIC90 [30]: 0.015 µg/mL (≈ 0.027 µM) | MIC50 [31]: 0.06 µg/mL (≈ 0.108 µM) | MIC90 [31]: > 32 µg/mL | MIC50 [32]: > 32 µg/mL | MIC90 [32]: > 32 µg/mL | MIC50 [33]: > 32 µg/mL | MIC90 [33]: > 32 µg/mL | MIC50 [34]: 0.5 µg/mL (≈ 0.902 µM) | MIC90 [34]: 1 µg/mL (≈ 1.8 µM) | MIC50 [35]: 0.06 µg/mL (≈ 0.108 µM) | MIC90 [35]: 0.25 µg/mL (≈ 0.451 µM) | MIC50 [36]: > 32 µg/mL | MIC90 [36]: > 32 µg/mL | MIC50 [37]: 0.06 µg/mL (≈ 0.108 µM) | MIC90 [37]: 0.25 µg/mL (≈ 0.451 µM) | MIC50 [38]: 32 µg/mL (≈ 57.7 µM) | MIC90 [38]: > 32 µg/mL | MIC50 [39]: > 32 µg/mL | MIC90 [39]: > 32 µg/mL | MIC50 [40]: 0.25 µg/mL (≈ 0.451 µM) | MIC90 [40]: 0.5 µg/mL (≈ 0.902 µM) | MIC50 [41]: 0.5 µg/mL (≈ 0.902 µM) | MIC90 [41]: 32 µg/mL (≈ 57.7 µM) | MIC50 [42]: > 32 µg/mL | MIC90 [42]: > 32 µg/mL
